High-throughput results as filed in PubChem.
Rev-RRE block – inhibitors of HIV-1 Rev-RRE RNA interaction; P05866; Rev peptide-RRE RNA binding, FRET; inhibition, % at 8 µM; 97,000 tested, 0.79% active;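 active means inhibition above the screen-wide mean plus 3 SD, cut at about 35% in these data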;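 further: 0% = median DMSO wells and 100% = median Neomycin B control wells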
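System: Cy5-labelled duplex RRE RNA binding fluorescein-labelled HIV Rev peptide; Signal: fluorescein-to-Cy5 FRET, 480 nm excitation; Also added: labelled Rev peptide; Compound: one concentration, 8 µM nominal; Buffer or medium: HEPES pH 7.5 salt buffer with EDTA; Read-out: % inhibition of FRET ratio versus controls; Schedule: 5 min preincubation and 15 min binding, 25 °C.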
PLK1 inh – PLK1 (human) kinase inhibition. recombinant PLK1 kinase, TR-FRET peptide phosphorylation. 97,000 tested, 0.53% active. AID 619. P53350. inhibition, % at 10 µM;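 active means inhibition of 50% or more in the single-concentration screen; inactive means inhibition below 50%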;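 further: 0% = DMSO max control and 100% = H-89 dihydrochloride min control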
EphB4 ephrin blk – EphB4-ephrin-B2 interaction antagonism | EphB4 LBD / TNYL-RAW-Alexa532 peptide, fluorescence polarization | inhibition, % at 7 µM | 97,000 tested, 0.15% active;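 active means inhibition above the screen-wide mean inhibition plus 3 SD, cut at about 15% in these data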;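 further: 0% = DMSO wells and 100% = excess unlabeled TNYL-RAW peptide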
LYP inh 2 – inhibitors of human LYP (PTPN22) phosphatase; Q9Y2R2; recombinant LYP catalytic domain, DiFMUP fluorescence; 96,000 tested, 0.21% active; inhibition, % at 2 µM;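 active means inhibition at 2 µM at or above a set limit, the screen mean plus 3 SD, cut at about 24% in these data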;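 further: 0% = DMSO with enzyme and 100% = enzyme fully blocked by orthovanadate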
PTPN22 act – activators of human LYP (PTPN22) phosphatase | activation, % at 2 µM | recombinant LYP, DiFMUP fluorescence; 0 = plate median, 100 = signal doubled | 96,000 tested, 0.11% active | Q9Y2R2;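 active means activation at 2 µM above a set limit, the mean plus 5 SD, cut at about 37% in these data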
Plk1 PBD FP – inhibitors of human Plk1 polo box domain binding. P53350. Plk1 PBD phosphopeptide binding, fluorescence polarization. inhibition, %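 (tested at about 20 µM)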. 97,000 tested, 0.13% active; in the data active means inhibition above about 34%, passing the limit was not always enough
PLK1 inh conf – PLK1 (human) kinase inhibition, confirmed; AID 744; shares compounds with PLK1 inh; 210 tested, 20% active; recombinant PLK1 kinase, TR-FRET peptide phosphorylation; inhibition, % at 10 µM;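 active means inhibition at or above 50% in each of two repeat confirmation tests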;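 further: 0% = DMSO max control and 100% = H-89 kinase-blocked min control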
TR-FRET interf – Plk1 assay compound interference counter-screen hit | Plk1 TR-FRET assay interference, compound added post-reaction | AID 756 | 210 tested, under 10 active | shares compounds with PLK1 inh | inhibition (interference), % at 10 µM;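 active means both duplicate runs show 50% or greater inhibition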;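 further: 0% = DMSO max control and 100% = H-89 min control inhibited reaction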
Starred values were filed as active, the others as inactive; [ ] = remark or other dose. An excerpt weighted towards active compounds, which were near 2% of everything screened.

How did COc1cccc(C(=O)n2cnnc2N)c1OC do in these assays?
Rev-RRE block: 4.9; PLK1 inh: 127.5*; EphB4 ephrin blk: 4.5; LYP inh 2: -8.9; PTPN22 act: 5.8; Plk1 PBD FP: -6.8; PLK1 inh conf: 1.3; TR-FRET interf: -56.1

Results for CCC(=O)N1c2ccc(C)cc2C2=NNC(=S)NC21O (stereo not given) ?
Rev-RRE block: -7.9; PLK1 inh: -4.5; EphB4 ephrin blk: 3.0; LYP inh 2: -6.2; PTPN22 act: 3.5; Plk1 PBD FP: -17.8

What do the screens show for `O=C(Nc1ccccc1)Nc1nccs1`?
Rev-RRE block: 8.7; PLK1 inh: 93.0*; EphB4 ephrin blk: 3.5; LYP inh 2: 6.2; PTPN22 act: -3.4; Plk1 PBD FP: 0.1; PLK1 inh conf: 5.8; TR-FRET interf: -52.9

Results for O=C(CSc1nnc(-c2ccc(OC(F)F)cc2)o1)NCc1cccs1 ?
Rev-RRE block: 4.9; PLK1 inh: -5.8; EphB4 ephrin blk: 5.2; LYP inh 2: 6.9; PTPN22 act: -6.3; Plk1 PBD FP: -43.1

Results for Cc1cc(N2CCC(C)CC2)nc2cccc(O)c12 ?
Rev-RRE block: 8.2; PLK1 inh: 62.7*; EphB4 ephrin blk: 1.7; LYP inh 2: 8.1; PTPN22 act: -8.9; Plk1 PBD FP: -2.5

How did Cc1ccccc1NC(NC(=O)c1cccs1)C(Cl)(Cl)Cl (stereo not given) do in these assays?
Rev-RRE block: 3.3; PLK1 inh: -4.4; EphB4 ephrin blk: -10.0; LYP inh 2: -7.5; PTPN22 act: 10.4; Plk1 PBD FP: 10.7

Results for Cc1ccc(NC(=O)NNc2cccc(Cl)n2)cc1 ?
Rev-RRE block: 3.8; PLK1 inh: -8.6; EphB4 ephrin blk: 0.6; LYP inh 2: 1.2; PTPN22 act: 2.0; Plk1 PBD FP: -16.4

How did COc1ccc(Cl)cc1N1CCN(CCNC(=O)Nc2ccccc2C)CC1 do in these assays?
Rev-RRE block: 5.2; PLK1 inh: -10.7; EphB4 ephrin blk: -4.3; LYP inh 2: 5.6; PTPN22 act: -5.2; Plk1 PBD FP: -21.9

Results for Cc1ccc(-c2noc(C3CCCN(C(=O)c4c(F)cccc4F)C3)n2)cc1 (stereo not given) ?
Rev-RRE block: 11.9; PLK1 inh: 124.7*; EphB4 ephrin blk: 2.6; LYP inh 2: -6.5; PTPN22 act: 4.5; Plk1 PBD FP: 17.7; PLK1 inh conf: -7.1; TR-FRET interf: -52.4

Results for COc1ccccc1OC(=O)c1ccc(SC)cc1OC ?
Rev-RRE block: 9.9; PLK1 inh: -3.2; EphB4 ephrin blk: 10.5; LYP inh 2: 14.7; PTPN22 act: -11.1; Plk1 PBD FP: 7.7

How did O=C(CCC(=O)c1ccc(Cl)cc1)OCC(=O)c1ccccc1 do in these assays?
Rev-RRE block: 4.2; PLK1 inh: 125.8*; EphB4 ephrin blk: 0.5; LYP inh 2: -6.1; PTPN22 act: 11.3; Plk1 PBD FP: -15.4; PLK1 inh conf: -2.3; TR-FRET interf: -53.4

Results for CCNc1ccc2noc3c2c1C(=O)c1ccccc1-3 ?
Rev-RRE block: 138.2*[fluorescence artefact?]; PLK1 inh: 13.9; EphB4 ephrin blk: 95.4*[fluorescence artefact?]; LYP inh 2: 12.9; PTPN22 act: -11.4; Plk1 PBD FP: 7.0

What do the screens show for `Cc1ccc(N2CCN(C(=O)c3ccccc3NC(=O)/C=C\C(=O)O)CC2)cc1`?
Rev-RRE block: 0.4; PLK1 inh: -13.8; EphB4 ephrin blk: -2.4; LYP inh 2: 1.2; PTPN22 act: 1.2; Plk1 PBD FP: -26.8

How did COc1cccc(-c2nc(CS(=O)CC(=O)NCc3ccccc3)c(C)o2)c1 (stereo not given) do in these assays?
Rev-RRE block: 6.9; PLK1 inh: 71.5*; EphB4 ephrin blk: 3.0; Plk1 PBD FP: -5.3; PLK1 inh conf: -1.1; TR-FRET interf: -46.7
